Results of several laboratories.
Lines come from different studies, so protocols differ.
Cell line: MCF7
Observed: cell growth or viability

Compound	assay	setting	IC50
COc1cccc(C(c2c(N)nc(SCC(N)=O)[nH]c2=O)c2c(N)nc(SCC(N)=O)[nH]c2=O)c1	MTT	72 h	> 100 µM
Cc1cc(C)n(-c2nc(Nc3ccc(Br)cc3)nc(N3CCOCC3)n2)n1	MTT	72 h	4.53 µM
O=C(/C=C/c1ccccc1)c1ccccc1	resazurin	72 h	> 50 µM
Cc1ccc(-c2nn(-c3ccc(S(C)(=O)=O)cc3)cc2/C=N\N=c2/[nH]c(-c3ccc([N+](=O)[O-])cc3)cs2)cc1	MTT	48 h	36 µM
COc1cccc2c1C(=O)c1c(O)c3c(c(O)c1C2=O)C[C@@](O)(C(=O)CO)C[C@@H]3O[C@H]1C[C@H](N)[C@H](O)[C@H](C)O1	MTT	48 h	0.09 µM
COc1cc2c(Nc3ccc(NC(=O)c4ccccc4)cc3)ncnc2cc1OCCCN1CCOCC1	MTS	72 h	0.8 µM
Clc1ccccc1-c1nc2ccccc2[nH]1	MTT	48 h	69 µM
CC(=O)CC(=O)[c-]1cccc1.[Fe+2].c1cc[cH-]c1	MTT	96 h	54 µM
C=CCn1c(-c2ccc([N+](=O)[O-])cc2)nc2ccc(C)cc21	MTT	–	71.1 µM
COc1cc(/C=C/C(=O)c2ccc(NC(=O)c3ccccc3CN3C(=O)c4ccccc4C3=O)cc2)cc(OC)c1OC	MTT	72 h	1.88 µM
c1cncc(-c2nc3ccccc3[nH]2)c1	MTT	48 h	> 100 µM
C=C1C(=O)[C@]2(OC)C(=O)O[C@@]34C[C@H](C)C(C(=O)O)=C[C@@H]3CCC[C@@H](C)C[C@@H](C)[C@H]1O[C@H]24	ATP luminescence	–	21 µM
Oc1ccc(Br)cc1-c1nc2ccccc2[nH]1	MTT	48 h	5.1 µM
COc1ccc(O)c(/C=N/c2nc(Oc3ccccc3)nn2-c2ccc(C(=O)O)cc2)c1	MTT	–	27.5 µM
CC(C)NCC(O)COc1ccccc1-c1ccccc1OCC(O)CNC(C)C (centres unmarked)	MTT	72 h	> 75 µM
COC(=O)/C=C1\S/C(=N\C(=O)c2ccc3ccccc3c2)N(C2CCCCC2)C1=O	–	48 h	14.3 µM
COc1cc2ncnc(Nc3ccc(F)c(Cl)c3)c2cc1NC(=O)N/N=C/c1cccn1CCCN1CCOCC1	MTT	72 h	1.44 µM
c1cnc2c(c1)ccc1cccnc12	MTT	48 h	> 50 µM
CC(C)(C)c1ccc(S(=O)(=O)NN=Cc2cn(CCN3CCOCC3)c3ccccc23)cc1	MTT	48 h	67.8 µM
COc1cc2ncnc(Nc3ccc(F)c(Cl)c3)c2cc1NC(=O)N/N=C/CN1CCN(C)CC1	MTT	72 h	8.76 µM
O=C(NC(=S)Nc1ccc([N+](=O)[O-])cc1)c1ccc2ccccc2c1	–	48 h	7.7 µM
Cc1ccc2nc(-c3ccc(F)cc3)n(Cc3ccccc3)c2c1	MTT	–	43.1 µM
CN(C)CCn1cccc1/C=N/NC(=O)Nc1cc2c(Nc3ccc(F)c(Cl)c3)ncnc2cc1O[C@H]1CCOC1	MTT	72 h	4.82 µM
CS(=O)(=O)c1ccc(-n2cc(C=N/N=c3\[nH]c(-c4ccc(Br)cc4)cs3)c(-c3ccc([N+](=O)[O-])cc3)n2)cc1	MTT	48 h	19.9 µM

Compound	assay	setting	IC50
CSc1nc(NC(=S)NCCc2ccccc2)n(-c2ccc(C(=O)O)cc2)n1	MTT	–	15.6 µM
O=C1NC(c2ccccc2)(c2ccccc2)C(=O)N1Cc1cn(-c2c3ccccc3nc3ccccc23)nn1	MTT	–	42.7 µM
O=C(CCl)Nc1ccc2c(Nc3cccc(C(F)(F)F)c3)ncnc2c1	MTT	24 h	7.78 µM
Cc1ccc2nc(-c3cccc([N+](=O)[O-])c3)[nH]c2c1	MTT	48 h	19.2 µM
O=C(NC(=S)NCc1ccccc1)c1ccc2ccccc2c1	–	48 h	4.99 µM
Cc1ccc2nc(-c3ccc(Cl)cc3Cl)[nH]c2c1	MTT	48 h	57.2 µM
CCN(CC)CCCn1cccc1/C=N/NC(=O)Nc1cc2c(Nc3ccc(F)c(Cl)c3)ncnc2cc1OC	MTT	72 h	2.43 µM
O=c1cc(-c2ccc(O)c(O)c2)oc2cc(O)cc(O)c12	WST-1	48 h	13.4 µM
COc1ccc(C2=N[C@@H](c3ccc(Cl)cc3)[C@@H](c3ccc(Cl)cc3)N2C(=O)N2CCNC(=O)C2)c(OC(C)C)c1	MTT	48 h	11 µM
CCN(CC)C(=S)NC(=O)c1ccc2ccccc2c1	–	48 h	4.72 µM
COc1cccc(-c2nc3ccc(C)cc3[nH]2)c1	MTT	48 h	50.6 µM
Oc1cccc(Nc2ccc3ncnc(Nc4cccc(C(F)(F)F)c4)c3c2)c1	MTT	24 h	20.5 µM
COc1cc2ncnc(Nc3ccc(F)c(Cl)c3)c2cc1NC(=O)N/N=C/c1cccn1CCCN1CCCCC1	MTT	72 h	2.81 µM
CSc1nc(N)n(-c2ccc(C(=O)O)cc2)n1	MTT	–	32.9 µM
COc1ccnc(Nc2ccc3ncnc(Nc4cccc(C(F)(F)F)c4)c3c2)c1	MTT	24 h	5.84 µM
Nc1nc(Oc2ccccc2)nn1-c1ccc(C(=O)O)cc1	MTT	–	18.7 µM
Nc1ccc(-c2csc(Nc3ccc4c(O)ncnc4c3)n2)cc1	MTT	–	8.29 µM
CNc1nc2ccccc2n2c(-c3cccc(OC)c3)cnc12	neutral red	96 h	0.217 µM
CN1CCN(CCn2cccc2/C=N/NC(=O)Nc2cc3c(Nc4ccc(F)c(Cl)c4)ncnc3cc2O[C@H]2CCOC2)CC1	MTT	72 h	2.42 µM
Oc1c(I)cc(Cl)c2cccnc12	MTT	48 h	50.2 µM
COc1ccc(C(=O)O[C@@H]2CN3Cc4c(cc5c(c4OC)OCO5)[C@@]24C=C[C@H](OC)C[C@@H]34)cc1	WST-1	–	> 10 µM
O=C(N/N=C/c1cccn1CCN1CCOCC1)Nc1cc2c(Nc3ccc(F)c(Cl)c3)ncnc2cc1O[C@H]1CCOC1	MTT	72 h	2.13 µM
Oc1ncnc2cc(Nc3nc(-c4ccc(C(F)(F)F)cc4)cs3)ccc12	MTT	–	2.86 µM
